Compound activity deposited in PubChem by several laboratories.
HSV augment – enhancers of HSV replication in host cells, fold increase, host cell viability. 220,000 compounds, 0.005% hits. HSV replication augmentation in cells. maximum fold increase; in the data active means maximum fold increase above about 1.5; inconclusive means no clear call, values can overlap the other calls; tested in PC3 cells
MT stabilizer – microtubule stabilizers in HeLa cells, primary screen, imaging, high-content imaging; 200,000 compounds, 0.83% hits; AID 2205, 2009; % tubulin-high responders, % at 10 µM; HeLa tubulin immunostaining HCS, 24 h; share of cells brighter than vehicle mean+2SD;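 active means plate Z-score above 3 for both tubulin-high and condensed-nucleus cell shares, with cell loss under 80%, at 10 µM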;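 further: anti alpha tubulin signal scored within the nucleus-defined area of each cell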
Dynein cargo inh – inhibitors of GR-EGFP nuclear translocation, primary screen, dynein cargo transport inhibitor project, imaging, high-content, 3617.4 mouse cells; z-score, hits read low; test concentration mostly 20 µM; stimulated with dexamethasone, 1 µM; active compounds read low; 220,000 compounds, 0.47% hits; AID 1381, 2008;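 active means plate z-score of nuclear minus cytoplasmic receptor signal below a set negative limit, without overly bright fluorescence or cell loss, cut at about -3.5 in these data, passing the limit was not always enough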;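 further: z-score of nuclear minus cytoplasmic ring GR-EGFP intensity difference per well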
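Buffer or medium: tet-free, stripped-serum medium; reagent: dexamethasone at 1.0 µM final, 30 min; incubation: 48 h induction, 1 h compound, 30 min dex at 37 °C; measured by: formaldehyde fixation, Hoechst nuclear stain, 10x automated fluorescence imaging; read-out: nuclear-to-cytoplasmic GR-EGFP distribution per well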
b-catenin transl – modulators of beta-catenin nuclear translocation, primary screen, imaging, HeLa cells, immunofluorescence, high-content | AID 1665, 2009 | 190,000 compounds, 0.3% hits | nuclear translocation activity, % at 5 µM;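 active means nuclear translocation activity above 50% at 5 µM, with a well cell count of 50 or more; inconclusive means wells under 50 cells across six images, flagged as toxic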;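 further: per-cell ratio of nuclear to cytoplasmic median beta-catenin stain intensity; plate controls were DMSO negative control for no effect and GSK-3 inhibitor IX positive control for full effect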
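System: Human HeLa cells, endogenous beta-catenin | Compound dosing: 5 µM primary, 0.02–20 µM confirmation | Timing: 24 h compound exposure at 37°C, 5% CO2 | Measured by: Fluorescence imaging of beta-catenin antibody stain plus DAPI | Read-out basis: % activation of per-cell nuclear versus cytoplasmic median beta-catenin signal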
Lmaj promast – Leishmania major promastigote growth inhibition, primary screen; inhibition, % at 10 µM; Leishmania major promastigotes, resazurin fluorescence viability; 200,000 compounds, 9% hits; AID 1063, 2008; in the data active means inhibition above about 50%;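 further: promastigotes grown with compound for 44 hours at 28 °C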
* marks the source's active call; other numbers are inactive results; i = inactive; ? = inconclusive; / = not tested or not shown. In the library only some 8.9% were active in any assay of this set; here they are far more common.

SMILES	HSV augment	MT stabilizer	Dynein cargo inh	b-catenin transl	Lmaj promast
CCOC(=O)c1ccc(NC(=O)c2cn(CCC#N)nc2-c2ccc3c(c2)OCCO3)cc1	i	6.0	0.421	0.5	68.3*
NC(=O)Nc1ccc(Oc2ncc(C(F)(F)F)cc2Cl)cc1	i	2.7	-0.664	2.0	-0.7
C/C(CCN1CCCCc2nc(C)c(C)cc21)=N\OC[C@@H](O)[C@H]1O[C@@H]2OC(C)(C)O[C@@H]2[C@H]1O	i	4.1	0.459	/	-7.6
CN(c1cccc(NC(=O)CN(c2cccc(Cl)c2)S(=O)(=O)c2ccccc2)c1)S(C)(=O)=O	i	6.2	-0.722	-2.2	22.1
O=C(N/N=C\c1cc(Br)ccc1O)c1ccc(S(=O)(=O)N2CCCCC2)cc1	i	4.2	-0.417	-1.7	98.2*
CN(c1ccccc1)S(=O)(=O)c1ccc(C(=O)Nc2nnc(C3=COCCO3)o2)cc1	i	1.6	-0.231	-1.0	-4.0
O=C(/C=C/c1ccccc1)NC(=S)NNC(=O)c1cccnc1	i	2.1	0.33	/	55.5*
COCCN1CCC(CNCc2cn[nH]c2-c2ccc(C)c(C)c2)C1 (stereo not given)	i	6.8	1.7	-6.4	2.7
C=CCNc1nc(-c2ccccn2)nnc1-c1ccccc1	i	4.7	0.271	/	99.7*
CN1CCN(Cc2ccc(Sc3ccc(Cl)cc3)c([N+](=O)[O-])c2)CC1	i	2.8	1.78	2.9	99.5*
O=c1c2ccccc2n2c(-c3ccc(F)cc3)nnc2n1Cc1ccccc1	i	1.9	0.0435	0.1	56.1*
COc1ccc(N(CC(=O)Nc2cccc(N(C)S(C)(=O)=O)c2)S(=O)(=O)c2ccc(C)cc2)cc1	i	3.4	0.914	-0.7	66.6*
Cc1ccc(N=Cc2c(O)n(-c3cc(Cl)ccc3N3CCOCC3)c(=O)c3ccccc23)cc1C	i	2.1	-0.949	0.4	69.8*
CN(C)CCNC(=O)Nc1ccc([N+](=O)[O-])cc1	i	2.7	-1.21	-2.2	-9.4
O=[N+]([O-])c1cccc(-c2ccc(/C=N/NC(=S)Nc3ccccc3)o2)c1	?	3.5	-1.28	-1.9	59.4*
O=C(/C=C/c1ccco1)NC(=S)Nc1ccc(N2CCCC2)cc1	i	13.1*	0.0397	-4.3	5.1
O=C1CC(N2CCN(C/C=C/c3ccccc3)CC2)C(=O)N1Cc1cccs1 (stereo not given)	i	4.0	-0.189	1.0	89.3*
CCN(C(=O)CN1C=NS(=O)(=O)c2ccccc21)c1ccccc1	i	5.0	-0.052	-1.2	-4.3
Nc1nnc(SCC(=O)c2ccccc2)s1	i	2.7	-0.133	-3.1	-4.6
CC(C)CCNC(=O)NC(=O)COc1c(F)c(F)cc(F)c1F	i	3.0	-1.32	-0.8	-3.5
CCOC(=O)c1ccccc1NS(=O)(=O)c1ccccc1	i	2.6	0.471	-1.2	2.3
C#CCOCCOCCOCCNc1nc(N2CCOCC2)nc(N2CCN(C(=O)[C@H]([C@@H](C)CC)n3cc(CCCN=C(N)N)nn3)CC2)n1	i	4.1	1.27	/	-0.1
Cc1ccc(NC(=O)c2cccc(OCc3c(C)noc3C)c2)cc1	i	0.7	-0.0867	/	82.7*
CC(=O)c1ccc(OCC(O)CN2CCOCC2)cc1 (stereo not given)	i	4.2	-0.45	/	-4.0
O=C(/C=C/c1ccco1)NC(=S)NNC(=O)c1ccco1	i	2.5	-1.28	-0.5	93.6*
SMILES	HSV augment	MT stabilizer	Dynein cargo inh	b-catenin transl	Lmaj promast
O=[N+]([O-])c1nn(-c2ccccc2)[n+]([O-])c1N1CCN(c2ccccc2F)CC1	i	4.2	-0.595	-0.4	44.5
OCCNc1nc(Nc2ccc(Br)cc2)nc2ccccc12	i	5.1	0.783	2.3	100.5*
CCOC(=O)c1[nH]c(=O)[nH]c1CSc1nc(C)cc(C)n1	i	3.2	0.166	-1.9	-3.4
C[n+]1ccc(/C=C/c2ccccc2O)c2ccccc21	i	4.9	0.134	-1.0	98.8*
CCCN(CCC)S(=O)(=O)c1ccc(C(=O)Nc2nnc(COC)o2)cc1	i	3.0	1.44	-1.5	-4.9
Nc1ccc(N2CCN(c3ccc(Cl)c(Cl)c3)CC2)cc1	i	5.5	1.59	2.0	98.5*
